The nature of the series: Toxicity in CD-1 mouse assessed as effect on stool water content at 10 mg/kg, po administered via gavage for 1 hr. In kind it is organism-based. The settings on record: in vivo. A digest of the protocol:
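Female CD1 mice aged 8–10 weeks without loperamide: 10 mg/kg compound or vehicle (PBS with 5% DMSO and 20% (2-hydroxypropyl)-β-cyclodextrin) by gavage, 1 h before ip injection of loperamide vehicle (5% ethanol in PBS). Mice were caged singly in metabolic cages and stool collected 3 h for weight, pellet count and water content (dried 80 °C, 24 h).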

For `Cc1c(CC(=O)O)c(=O)oc2c(C)c(OCc3cccc(I)c3)ccc12`, the Activity entry was “Non-Toxic”.

(Values after ChEMBL document CHEMBL4373708 (J Med Chem, 2019).)
